The values that follow come from PMC11377146 (International Journal for Parasitology: Drugs and Drug …, 2024).

As usually defined, the CC50 is the concentration at which the toxic effect on the cells reaches its halfway point. High values mean better tolerance by the cells, low ones harm at low concentration. For orientation: IC50 means the concentration needed to halve the response being measured.

The nature of data set [1]: Cytotoxicity. The data set is classed as cell-based. The conditions noted are these: human, Caco-2 cells. A digest of the protocol:
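Caco-2 cells grown 24 h in EMEM + 10% FBS, 37 °C, 5% CO2. Test compound (10 ng/ml–100 μg/ml, in EMEM with 0.5% DMSO) applied for 24 h. MTT (5 mg/ml stock) added for 4 h, formazan dissolved in 4 mM HCl/0.1% Nonidet P-40 in isopropanol. A590 read, 620 nm reference. Viability relative to untreated wells; CC50 from curve fit.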

The test system of data set [2] is G. duodenalis trophozoite stage. Kind of data set: In vitro antigiardial assay. In kind it is cell-based. The conditions noted are these: Giardia duodenalis, 48 h, G. duodenalis trophozoites. In a few lines: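 Log-phase trophozoites grown in modified TYI-S-33 at 37 °C, harvested by chilling on ice, counted. DMSO stocks diluted two-fold serially; 2 × 10^5 trophozoites/well; metronidazole positive control. Incubated 48 h at 37 °C, anaerobic. BacTiter-Glo added, 20 min at 37 °C, luminescence read. Survival = medium-blank-corrected signal vs untreated; triplicates. SI = Caco-2 CC50 / IC50.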

For data set [3], the system named is 3D7 parasite line. The conditions noted are these: ref Whittell et al., 2011; cited from earlier work.

Several values for one entry are separate records, joined by “and”; a condition that tells them apart may be missing. Equal entries are not always repeated. Some results are limits rather than exact numbers.

As to `Cc1ncc([N+](=O)[O-])n1CCO` [Metronidazole, metronidazole], the 50% cytotoxic concentration (CC50) at 24 h in data set [1] is > 100 µg/mL and > 100 µM. The IC50 in data set [2] was 2.01 µg/mL and 11.7 µM.
Take `Cn1cc2c3ccccc3nc-2c2ccccc21` [isocryptolepine, Isocryptolepine]: the IC50 in data set [3] was 665 nM.
